From ChEMBL document CHEMBL6071141, “In vitro and in vivo evaluation of Bombesin-MMAE conjugates for targeted tumour therapy” (Eur J Med Chem, 2024)
Numbered stars: 1 amine (or outer) side, 2 acyl side, 3 side chain; on linkers, the order of the positions; unused ones are H or OH. Bridge positions count the residues as written; N and C are the ends. Square brackets hold non-standard residues; d marks the D form. Peptide text beside a SMILES is read from it. I, II: the chains in the order shown. * marks the point of attachment. Hexanoyl(6-succinimido-3yl) = O=C1CC([*:1])C(=O)N1CCCCCC(=O)[*:2]; Trp(3a,7a-dihydro) = N[C@@H](CC1=CNC2C=CC=CC12)C(=O)O; Dolaproine = CO[C@@H]([C@@H]1CCCN1)[C@@H](C)C(=O)O; Dil = CC[C@H](C)[C@H](NC)[C@@H](CC(=O)O)OC; Sta = CC(C)C[C@H](N)[C@@H](O)CC(=O)O; PABC = O=C(OCc1ccc(N[*:1])cc1)[*:2]; X3 = C[C@@H](N*)[C@@H](O)c1ccccc1; Cit = NC(=O)NCCC[C@H](N)C(=O)O; PEG4 = NCCOCCOCCOCCOCCC(=O)O; NMeV = CN[C@H](C(=O)O)C(C)C; Nle = CCCC[C@H](N)C(=O)O; βAla = NCCC(=O)O

Columns and labels:
[1] = Displacement of 125 I- [Tyr4] from bombesin receptor 1 (unknown origin) assessed as inhibition by radioligand competitive binding assay; parameters: species or system Homo sapiens
[2] = target: T1, Gastrin-releasing peptide receptor (Homo sapiens, UniProt P30550); assay: Displacement of 125 I- [Tyr4] from bombesin receptor 2 (unknown origin) assessed as inhibition by radioligand competitive binding assay
T1 sequence (P30550 whole entry): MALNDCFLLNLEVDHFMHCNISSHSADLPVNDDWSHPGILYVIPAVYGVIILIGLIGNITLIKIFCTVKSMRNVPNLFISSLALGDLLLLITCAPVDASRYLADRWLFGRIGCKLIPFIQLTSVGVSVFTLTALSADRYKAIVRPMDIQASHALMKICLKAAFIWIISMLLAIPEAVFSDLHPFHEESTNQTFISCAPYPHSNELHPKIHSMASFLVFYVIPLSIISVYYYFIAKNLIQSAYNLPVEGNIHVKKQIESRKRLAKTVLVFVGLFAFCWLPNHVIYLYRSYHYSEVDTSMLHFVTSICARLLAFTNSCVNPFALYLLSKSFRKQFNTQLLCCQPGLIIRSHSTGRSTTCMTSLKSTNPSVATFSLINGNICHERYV

[3] = target: T2, Bombesin receptor subtype-3 (Homo sapiens, UniProt P32247); assay: Displacement of 125 I- [Tyr4] from bombesin receptor 3 (unknown origin) assessed as inhibition by radioligand competitive binding assay
T2 sequence (P32247 whole entry): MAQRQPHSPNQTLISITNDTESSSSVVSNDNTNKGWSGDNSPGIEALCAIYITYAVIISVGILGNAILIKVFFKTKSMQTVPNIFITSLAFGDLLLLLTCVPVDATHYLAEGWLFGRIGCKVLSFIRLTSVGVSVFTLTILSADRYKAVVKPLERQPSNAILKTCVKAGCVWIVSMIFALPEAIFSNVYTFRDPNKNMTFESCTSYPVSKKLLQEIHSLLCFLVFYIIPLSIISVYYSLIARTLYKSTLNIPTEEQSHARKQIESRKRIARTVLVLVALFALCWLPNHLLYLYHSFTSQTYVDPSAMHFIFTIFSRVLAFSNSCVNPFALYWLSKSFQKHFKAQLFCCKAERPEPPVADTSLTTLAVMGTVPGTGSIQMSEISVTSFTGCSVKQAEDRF

[4] = Cytotoxicity against human PC-3 cells assessed as inhibition of cell growth incubated for 72 hrs by CellTiter 96 aqueous assay; type: toxicity, cell-based
In short: (§1)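 PC-3 or MDA-MB-231 cells were treated the day after seeding with serial dilutions, from 2000 nM for conjugates and 100 nM for MMAE, for 72 h. Then the assay was stopped, or run 72 h more after a medium change (single) or re-treatment (double). Controls got 0.05 % DMSO. Read-out was MTS absorbance at 490 nm after 90 min. IC50 by non-linear regression; ≥2 experiments, triplicates.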

[5] = Cytotoxicity against human cells MDA-MB-231 assessed as inhibition of cell growth incubated for 72 hrs by CellTiter 96 aqueous assay; type: toxicity, cell-based; settings: MDA-MB-231 cells; in short: as §1
[6] = Cytotoxicity against human PC-3 cells assessed as inhibition of cell growth incubated with compound for 72 hrs followed by further incubated for 72 hrs (single treatment) by CellTiter 96 aqueous assay; type: toxicity, cell-based; in short: as §1
[7] = Cytotoxicity against human PC-3 cells assessed as inhibition of cell growth incubated for 72 hrs and followed by treated with compound continued incubation for further 72 hrs (double treatment) after retreatment of compound by CellTiter 96 aqueous assay; type: toxicity, cell-based; in short: as §1
[8] = Cytotoxicity against human MDA-MB-231 cells assessed as inhibition of cell growth incubated with compound for 72 hrs followed by further incubated for 72 hrs (single treatment) by CellTiter 96 aqueous assay; type: toxicity, cell-based; in short: as §1
[9] = Cytotoxicity against human MDA-MB-231 cells assessed as inhibition of cell growth incubated for 72 hrs and followed by treated with compound continued incubation for further 72 hrs (double treatment) after retreatment of compound by CellTiter 96 aqueous assay; type: toxicity, cell-based; in short: as §1
[10] = target: T1, Gastrin-releasing peptide receptor; assay: Displacement of 125 I- [Tyr4] from bombesin receptor 2 in human PC-3 cells assessed as inhibition by radioligand displacement assay; type: cell-based
In short: (§2)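 Competition binding on membrane preparations from PC-3 or MDA-MB-231 cells against ¹²⁵I-[Tyr⁴]-bombesin, with conjugates at 10 μM–10 pM. IC50 was taken as the concentration giving 50 % inhibition of tracer binding.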

[11] = target: T1, Gastrin-releasing peptide receptor; assay: Displacement of 125 I- [Tyr4] from bombesin receptor 2 in human MDA-MB-231 cells assessed as inhibition by radioligand displacement assay; type: cell-based; in short: as §2

| IC50 [1] [nM] | IC50 [2] [nM] | IC50 [3] [nM] | IC50 [10] [nM] | IC50 [11] [nM] | SMILES | IC50 at 72 h [4] [nM] | IC50 at 72 h [5] [nM] | IC50 at 144 h [6] [nM] | IC50 at 144 h [7] [nM] | IC50 at 144 h [8] [nM] | IC50 at 144 h [9] [nM] |
| --- | --- | --- | --- | --- | --- | --- | --- | --- | --- | --- | --- |
| > 10000 | 2180 | > 10000 | – | – | CCCC[C@H](NC(=O)C[C@H](O)[C@H](CC(C)C)NC(=O)[C@H](Cc1c[nH]cn1)NC(=O)CCNC(=O)[C@@H](NC(=O)[C@H](C)NC(=O)[C@H](Cc1c[nH]c2ccccc12)NC(=O)[C@H](CCC(N)=O)NC(=O)[C@@H](Cc1ccccc1)NC(=O)[C@H](CS)NC(C)=O)C(C)C)C(N)=O | – | – | – | – | – | – |
| – | – | – | 101 | 97.4 | CCCC[C@H](NC(=O)[C@H](CC(C)C)NC(=O)[C@H](Cc1c[nH]cn1)NC(=O)CNC(=O)[C@@H](NC(=O)[C@H](C)NC(=O)[C@H](CC1=CNC2C=CC=CC12)NC(=O)[C@H](CCC(N)=O)NC(=O)[C@H](CC(N)=O)NC(=O)CCOCCOCCOCCOCCNC(=O)[C@H](CSC1CC(=O)N(CCCCCC(=O)N[C@@H](CCC(=O)O)C(=O)N[C@H](C(=O)N[C@@H](CCCNC(N)=O)C(=O)Nc2ccc(COC(=O)N(C)[C@H](C(=O)N[C@H](C(=O)N(C)[C@@H]([C@@H](C)CC)[C@@H](CC(=O)N3CCC[C@H]3[C@H](OC)[C@@H](C)C(=O)N[C@H](C)[C@@H](O)c3ccccc3)OC)C(C)C)C(C)C)cc2)C(C)C)C1=O)NC(C)=O)C(C)C)C(N)=O (stereo partly specified) (I: Ac-C[PEG4]NQ[Trp(3a,7a-dihydro)]AVGHL[Nle]-NH2 / II: EV[Cit][PABC][NMeV]V[Dil][Dolaproine]-X3; linker I:1-II:N via Hexanoyl(6-succinimido-3yl)) | 64.1 | 344 | 18.2 | 12.6 | 60.1 | 52.7 |
| > 10000 | > 10000 | > 1000 | – | – | CCCC[C@H](NC(=O)C[C@H](O)[C@H](CC(C)C)NC(=O)[C@H](Cc1c[nH]cn1)NC(=O)CCNC(=O)[C@@H](NC(=O)[C@H](C)NC(=O)[C@H](Cc1c[nH]c2ccccc12)NC(=O)[C@H](CCC(N)=O)NC(=O)[C@@H](Cc1ccccc1)NC(C)=O)C(C)C)C(=O)N[C@@H](CS)C(N)=O | – | – | – | – | – | – |
| > 10000 | – | 1.11 | – | – | CC(=O)N[C@H](Cc1ccccc1)C(=O)N[C@@H](CCC(N)=O)C(=O)N[C@@H](Cc1c[nH]c2ccccc12)C(=O)N[C@@H](C)C(=O)N[C@H](C(=O)NCC(=O)N[C@@H](Cc1c[nH]cn1)C(=O)N[C@@H](CC(C)C)[C@@H](O)CC(=O)N[C@@H](CC(C)C)C(N)=O)C(C)C | – | – | – | – | – | – |
| > 10000 | 36.3 | 3600 | – | – | CC(=O)N[C@@H](CS)C(=O)N[C@H](Cc1ccccc1)C(=O)N[C@@H](CCC(N)=O)C(=O)N[C@@H](Cc1c[nH]c2ccccc12)C(=O)N[C@@H](C)C(=O)N[C@H](C(=O)N(C)CC(=O)N[C@@H](Cc1c[nH]cn1)C(=O)N[C@@H](CC(C)C)[C@@H](O)CC(=O)N[C@@H](CC(C)C)C(N)=O)C(C)C | – | – | – | – | – | – |
| > 10000 | 4750 | > 10000 | – | – | CC(=O)N[C@@H](CS)C(=O)N[C@H](C(=O)N[C@@H](CC(C)C)[C@@H](O)CC(=O)N[C@H](Cc1ccccc1)C(=O)N[C@H](CCC(N)=O)C(=O)NCC(=O)N[C@@H](CC(C)C)C(=O)N[C@@H](C)C(=O)N[C@@H](Cc1c[nH]c2ccccc12)C(=O)N[C@@H](Cc1c[nH]cn1)C(N)=O)C(C)C | – | – | – | – | – | – |
| – | – | – | 83.2 | 79.3 | CCCC[C@H](NC(=O)[C@H](CC(C)C)NC(=O)[C@H](Cc1c[nH]cn1)NC(=O)CNC(=O)[C@@H](NC(=O)[C@H](C)NC(=O)[C@H](CC1=CNC2C=CC=CC12)NC(=O)[C@H](CCC(N)=O)NC(=O)[C@H](CC(N)=O)NC(=O)CCOCCOCCOCCOCCNC(=O)[C@H](CSC1CC(=O)N(CCCCCC(=O)N[C@@H](CCC(=O)O)C(=O)NCC(=O)N[C@@H](CCCNC(N)=O)C(=O)Nc2ccc(COC(=O)N(C)[C@H](C(=O)N[C@H](C(=O)N(C)[C@@H]([C@@H](C)CC)[C@@H](CC(=O)N3CCC[C@H]3[C@H](OC)[C@@H](C)C(=O)N[C@H](C)[C@@H](O)c3ccccc3)OC)C(C)C)C(C)C)cc2)C1=O)NC(C)=O)C(C)C)C(N)=O (stereo partly specified) (I: Ac-C[PEG4]NQ[Trp(3a,7a-dihydro)]AVGHL[Nle]-NH2 / II: EG[Cit][PABC][NMeV]V[Dil][Dolaproine]-X3; linker I:1-II:N via Hexanoyl(6-succinimido-3yl)) | 830 | 1260 | 248 | 200 | 270 | 217 |
| > 10000 | 5290 | 5250 | – | – | CC(=O)N[C@@H](CS)C(=O)N[C@H](Cc1ccccc1)C(=O)N[C@@H](CCC(N)=O)C(=O)N[C@@H](Cc1c[nH]c2ccccc12)C(=O)N[C@@H](C)C(=O)N[C@H](C(=O)NCCC(=O)N[C@@H](Cc1c[nH]cn1)C(=O)N[C@@H](CC(C)C)[C@@H](O)CC(=O)N[C@@H](CC(C)C)C(N)=O)C(C)C | – | – | – | – | – | – |
| > 10000 | > 10000 | > 1000 | – | – | CCCC[C@H](NC(=O)C[C@H](O)[C@H](CC(C)C)NC(=O)[C@H](Cc1c[nH]cn1)NC(=O)CN(C)C(=O)[C@@H](NC(=O)[C@H](C)NC(=O)[C@H](Cc1c[nH]c2ccccc12)NC(=O)[C@H](CCC(N)=O)NC(=O)[C@@H](Cc1ccccc1)NC(C)=O)C(C)C)C(=O)N[C@@H](CS)C(N)=O | – | – | – | – | – | – |
| – | – | – | – | – | CCCC[C@H](NC(=O)C[C@H](O)[C@H](CC(C)C)NC(=O)[C@H](Cc1c[nH]cn1)NC(=O)CCNC(=O)[C@@H](NC(=O)[C@H](C)NC(=O)[C@H](Cc1c[nH]c2ccccc12)NC(=O)[C@H](CCC(N)=O)NC(=O)[C@@H](Cc1ccccc1)NC(=O)[C@H](CSC1CC(=O)N(CCCCCC(=O)N[C@H](C(=O)N[C@@H](CCCNC(N)=O)C(=O)Nc2ccc(COC(=O)N(C)[C@H](C(=O)N[C@H](C(=O)N(C)[C@@H]([C@@H](C)CC)[C@@H](CC(=O)N3CCC[C@H]3[C@H](OC)[C@@H](C)C(=O)N[C@H](C)[C@@H](O)c3ccccc3)OC)C(C)C)C(C)C)cc2)C(C)C)C1=O)NC(C)=O)C(C)C)C(N)=O (stereo partly specified) | 852 | 1280 | 132 | 121 | 218 | 176 |
| > 10000 | > 10000 | > 10000 | – | – | CCCC[C@H](NC(=O)C[C@H](O)[C@H](CC(C)C)NC(=O)[C@H](Cc1c[nH]cn1)NC(=O)CNC(=O)[C@@H](NC(=O)[C@H](C)NC(=O)[C@H](Cc1c[nH]c2ccccc12)NC(=O)[C@H](CCC(N)=O)NC(=O)[C@@H](Cc1ccccc1)NC(C)=O)C(C)C)C(=O)N[C@@H](CS)C(N)=O | – | – | – | – | – | – |
| > 10000 | > 10000 | > 10000 | – | – | CCCC[C@H](NC(=O)C[C@H](O)[C@H](CC(C)C)NC(=O)[C@H](Cc1c[nH]cn1)NC(=O)CCNC(=O)[C@@H](NC(=O)[C@H](C)NC(=O)[C@H](Cc1c[nH]c2ccccc12)NC(=O)[C@H](CCC(N)=O)NC(=O)[C@@H](Cc1ccccc1)NC(C)=O)C(C)C)C(N)=O (Ac-[dF]QWAV[βAla]H[Sta][Nle]-NH2) | – | – | – | – | – | – |
| > 10000 | > 10000 | 10.1 | – | – | CC(=O)N[C@H](Cc1ccccc1)C(=O)N[C@@H](CCC(N)=O)C(=O)N[C@@H](Cc1c[nH]c2ccccc12)C(=O)N[C@@H](C)C(=O)N[C@H](C(=O)NCC(=O)N[C@@H](Cc1c[nH]cn1)C(=O)N[C@@H](CC(C)C)[C@@H](O)CC(=O)N[C@@H](CC(C)C)C(=O)N[C@@H](CS)C(N)=O)C(C)C | – | – | – | – | – | – |
